Results taken from ChEMBL document CHEMBL1141283, “Benzaldehyde derivatives from Sarcodontia crocea” (2007).
Values after ≈ are worked out from the molar mass of the structure shown.

Tests used:
Format in all cases: functional
[1] = test system: Botrytis cinerea; assay: Antifungal activity against Botrytis cinerea IMI160282 by microdilution method
Method in brief: (§1)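 Broth microdilution with two-fold (×2) dilution series of compounds from 1.56 to 800 µg/mL, four replicates per concentration per test strain; MIC taken as the lowest concentration inhibiting growth. Nystatin (fungi) and chloramphenicol (bacteria) were run as positive controls over the same concentration range.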

[2] = test system: Cladosporium herbarum; assay: Antifungal activity against Cladosporium herbarum IMI300461 by microdilution method; method in brief: as §1
[3] = test system: Eurotium amstelodami; assay: Antifungal activity against Eurotium amstelodami FC1021 by microdilution method; conditions: Aspergillus amstelodami; method in brief: as §1
[4] = test system: Plenodomus lingam; assay: Antifungal activity against Leptosphaeria maculans IMI266355 by microdilution method; method in brief: as §1
[5] = test system: Bacillus subtilis; assay: Antibacterial activity against Bacillus subtilis IMI347329 by microdilution method; method in brief: as §1
[6] = test system: Pseudomonas syringae; assay: Antibacterial activity against Pseudomonas syringae IMI347448 by microdilution method
Method in brief: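 Two-fold broth microdilution MIC, four replicates per concentration per strain, over 1.56 to 800 µg/mL. Chloramphenicol served as the antibacterial positive control across the same concentration range.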

Compound	MIC [1] [µg/mL]	MIC [2] [µg/mL]	MIC [3] [µg/mL]	MIC [4] [µg/mL]	MIC [5] [µg/mL]	MIC [6] [µg/mL]
O=Cc1ccc(-c2ccoc2)cc1	200 (≈ 1160 µM)	200 (≈ 1160 µM)	100 (≈ 581 µM)	200 (≈ 1160 µM)	800 (≈ 4650 µM)	200 (≈ 1160 µM)
O=C(N[C@H](CO)[C@H](O)c1ccc([N+](=O)[O-])cc1)C(Cl)Cl [CHLORAMPHENICOL]	–	–	–	–	6.25 (≈ 19.3 µM)	3.13 (≈ 9.69 µM)
NYSTATIN	50	25	50	100	–	–
O=Cc1ccc(C2COC(=O)C2)cc1 (stereo not drawn)	200 (≈ 1050 µM)	400 (≈ 2100 µM)	200 (≈ 1050 µM)	400 (≈ 2100 µM)	> 800	400 (≈ 2100 µM)
